Data reported in ChEMBL document CHEMBL3046066, “Synthesis of new fluorinated Tebufenpyrad analogs with acaricidal activity through regioselective pyrazole formation” (2008).
Active and inactive are the calls of the source. The rule behind the calls is not given here.

Key:
Tetranychus urticae [1] = assay: Acaricidal activity against Tetranychus urticae (two-spotted spider mite) assessed as fertility inhibition at 0.16 g/L measured after 6 days; type: functional; details: 144 h
Summary of the method: (§1)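 Each compound was applied as a solution, with active-principle concentration in the assay of 5 g/L (preliminary screen) or 0.16 g/L. Adulticide effect (% adult mortality) and fertility inhibition (%) were scored 24 h, 4 days and 6 days after application.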

Tetranychus urticae [2] = assay: Acaricidal activity against Tetranychus urticae (two-spotted spider mite) assessed as fertility inhibition at 0.16 g/L measured after 4 days; type: functional; details: 96 h; summary of the method: as §1
Tetranychus urticae [3] = assay: Acaricidal activity against Tetranychus urticae (two-spotted spider mite) assessed as fertility inhibition at 0.16 g/L measured after 24 hr; type: functional; summary of the method: as §1
Tetranychus urticae [4] = assay: Acaricidal activity against Tetranychus urticae (two-spotted spider mite) assessed as fertility inhibition at 5 g/L measured after 4 days; type: functional; details: 96 h; summary of the method: as §1
Tetranychus urticae [5] = assay: Acaricidal activity against Tetranychus urticae (two-spotted spider mite) assessed as fertility inhibition at 5 g/L measured after 6 days; type: functional; details: 144 h; summary of the method: as §1
Tetranychus urticae [6] = assay: Acaricidal activity against Tetranychus urticae (two-spotted spider mite) assessed as fertility inhibition at 5 g/L measured after 24 hr; type: functional; summary of the method: as §1
Tetranychus urticae [7] = assay: Acaricidal activity against Tetranychus urticae (two-spotted spider mite) assessed as mortality at 0.16 g/L measured after 6 days; type: functional; details: 144 h; summary of the method: as §1
Tetranychus urticae [8] = assay: Acaricidal activity against Tetranychus urticae (two-spotted spider mite) assessed as mortality at 0.16 g/L measured after 4 days; type: functional; details: 96 h; summary of the method: as §1
Tetranychus urticae [9] = assay: Acaricidal activity against Tetranychus urticae (two-spotted spider mite) assessed as mortality at 0.16 g/L measured after 24 hr; type: functional; summary of the method: as §1
Tetranychus urticae [10] = assay: Acaricidal activity against Tetranychus urticae (two-spotted spider mite) assessed as mortality at 5 g/L measured after 4 days; type: functional; details: 96 h; summary of the method: as §1
Tetranychus urticae [11] = assay: Acaricidal activity against Tetranychus urticae (two-spotted spider mite) assessed as mortality at 5 g/L measured after 6 days; type: functional; details: 144 h; summary of the method: as §1
Tetranychus urticae [12] = assay: Acaricidal activity against Tetranychus urticae (two-spotted spider mite) assessed as mortality at 5 g/L measured after 24 hr; type: functional; summary of the method: as §1
Tetranychus urticae [13] = assay: Acaricidal activity against Tetranychus urticae (two-spotted spider mite) assessed as mortality at 1.5 g/L measured first 4 days; type: functional, organism-based
Summary of the method: (§2)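 Solutions at 1.50, 0.67 and 0.16 g/L were applied for a lower-concentration follow-up to the 5 g/L screen. Adult mortality (%) was scored over time after application, including within the first 24 h.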

Tetranychus urticae [14] = assay: Acaricidal activity against Tetranychus urticae (two-spotted spider mite) assessed as mortality at 1.5 g/L measured within 24 hr; type: functional; summary of the method: as §2
Tetranychus urticae [15] = assay: Acaricidal activity against Tetranychus urticae (two-spotted spider mite) assessed as mortality at 0.67 g/L measured within 24 hr; type: functional; summary of the method: as §2

Which results are given for `Cn1nc(CC(F)F)cc1C(=O)NCc1ccc(C(C)(C)C)cc1`?
inhibition at 160 µg/mL (Tetranychus urticae [1]): 98%; inhibition at 160 µg/mL (Tetranychus urticae [2]): 100%; inhibition at 160 µg/mL (Tetranychus urticae [3]): 96%; inhibition at 5000 µg/mL (Tetranychus urticae [4]): 100%; inhibition at 5000 µg/mL (Tetranychus urticae [5]): 100%; inhibition at 5000 µg/mL (Tetranychus urticae [6]): 100%; mortality at 160 µg/mL (Tetranychus urticae [7]): 10%; mortality at 160 µg/mL (Tetranychus urticae [8]): 14%; mortality at 160 µg/mL (Tetranychus urticae [9]): 59%; mortality at 5000 µg/mL (Tetranychus urticae [10]): 100%; mortality at 5000 µg/mL (Tetranychus urticae [11]): 100%; mortality at 5000 µg/mL (Tetranychus urticae [12]): 100%

What does the source list for `Cn1nc(CC(F)F)c(Cl)c1C(=O)NCc1ccc(C(C)(C)C)cc1`?
Activity (Tetranychus urticae [13]): Active; mortality at 1500 µg/mL (Tetranychus urticae [14]): 100%; inhibition at 160 µg/mL (Tetranychus urticae [1]): 100%; inhibition at 160 µg/mL (Tetranychus urticae [2]): 100%; inhibition at 160 µg/mL (Tetranychus urticae [3]): 100%; inhibition at 5000 µg/mL (Tetranychus urticae [4]): 100%; inhibition at 5000 µg/mL (Tetranychus urticae [5]): 100%; inhibition at 5000 µg/mL (Tetranychus urticae [6]): 100%; mortality at 160 µg/mL (Tetranychus urticae [7]): 75%; mortality at 160 µg/mL (Tetranychus urticae [8]): 71%; mortality at 160 µg/mL (Tetranychus urticae [9]): 80%; mortality at 5000 µg/mL (Tetranychus urticae [10]): 100%; mortality at 5000 µg/mL (Tetranychus urticae [11]): 100%; mortality at 5000 µg/mL (Tetranychus urticae [12]): 100%

With `Cn1nc(CCF)c(Cl)c1C(=O)NCc1ccc(C(C)(C)C)cc1` as the molecule, how does the Activity (Tetranychus urticae [13]) read?
Its Activity is “Active”.

What about the mortality at 670 µg/mL (Tetranychus urticae [15]) of the same molecule?
The mortality at 670 µg/mL was 96%.

What about the mortality at 1500 µg/mL (Tetranychus urticae [14]) of the same molecule?
Its mortality at 1500 µg/mL is 100%.

What about the inhibition at 160 µg/mL (Tetranychus urticae [1]) of the same molecule?
The inhibition at 160 µg/mL was 100%.

And the inhibition at 160 µg/mL (Tetranychus urticae [2])?
Its inhibition at 160 µg/mL is 100%.

What about the inhibition at 160 µg/mL (Tetranychus urticae [3]) of the same molecule?
The inhibition at 160 µg/mL was 100%.

What about the inhibition at 5000 µg/mL (Tetranychus urticae [4]) of the same molecule?
The inhibition at 5000 µg/mL was 100%.

And the inhibition at 5000 µg/mL (Tetranychus urticae [5])?
The inhibition at 5000 µg/mL was 100%.

What about the inhibition at 5000 µg/mL (Tetranychus urticae [6]) of the same molecule?
Its inhibition at 5000 µg/mL is 100%.

And the mortality at 160 µg/mL (Tetranychus urticae [7])?
Its mortality at 160 µg/mL is 100%.

And the mortality at 160 µg/mL (Tetranychus urticae [8])?
The mortality at 160 µg/mL was 100%.

And the mortality at 160 µg/mL (Tetranychus urticae [9])?
The mortality at 160 µg/mL was 96%.

And the mortality at 5000 µg/mL (Tetranychus urticae [10])?
Its mortality at 5000 µg/mL is 100%.

What about the mortality at 5000 µg/mL (Tetranychus urticae [11]) of the same molecule?
The mortality at 5000 µg/mL was 100%.

What about the mortality at 5000 µg/mL (Tetranychus urticae [12]) of the same molecule?
The mortality at 5000 µg/mL was 100%.

For `Cn1nc(CC(F)(F)F)c(Cl)c1C(=O)NCc1ccc(C(C)(C)C)cc1`, which inhibition at 5000 µg/mL (Tetranychus urticae [4]) is on record?
The inhibition at 5000 µg/mL was 98%.

And the inhibition at 5000 µg/mL (Tetranychus urticae [5])?
The inhibition at 5000 µg/mL was 98%.

And the inhibition at 5000 µg/mL (Tetranychus urticae [6])?
The inhibition at 5000 µg/mL was 97%.

What about the mortality at 5000 µg/mL (Tetranychus urticae [10]) of the same molecule?
Its mortality at 5000 µg/mL is 30%.

What about the mortality at 5000 µg/mL (Tetranychus urticae [11]) of the same molecule?
The mortality at 5000 µg/mL was 70%.

And the mortality at 5000 µg/mL (Tetranychus urticae [12])?
Its mortality at 5000 µg/mL is 25%.

With `CC(F)c1nn(C)c(C(=O)NCc2ccc(C(C)(C)C)cc2)c1Cl` (stereo not given) as the molecule, how does the Activity (Tetranychus urticae [13]) read?
The Activity was “Active”.

What about the inhibition at 160 µg/mL (Tetranychus urticae [1]) of the same molecule?
The inhibition at 160 µg/mL was 96%.

And the inhibition at 160 µg/mL (Tetranychus urticae [2])?
The inhibition at 160 µg/mL was 95%.

And the inhibition at 160 µg/mL (Tetranychus urticae [3])?
The inhibition at 160 µg/mL was 95%.

What about the inhibition at 5000 µg/mL (Tetranychus urticae [4]) of the same molecule?
The inhibition at 5000 µg/mL was 100%.

What about the inhibition at 5000 µg/mL (Tetranychus urticae [5]) of the same molecule?
Its inhibition at 5000 µg/mL is 100%.

What about the inhibition at 5000 µg/mL (Tetranychus urticae [6]) of the same molecule?
Its inhibition at 5000 µg/mL is 100%.

What about the mortality at 160 µg/mL (Tetranychus urticae [7]) of the same molecule?
Its mortality at 160 µg/mL is 66%.

What about the mortality at 160 µg/mL (Tetranychus urticae [8]) of the same molecule?
Its mortality at 160 µg/mL is 44%.

And the mortality at 160 µg/mL (Tetranychus urticae [9])?
The mortality at 160 µg/mL was 48%.

What about the mortality at 5000 µg/mL (Tetranychus urticae [10]) of the same molecule?
Its mortality at 5000 µg/mL is 75%.

And the mortality at 5000 µg/mL (Tetranychus urticae [11])?
The mortality at 5000 µg/mL was 100%.

What about the mortality at 5000 µg/mL (Tetranychus urticae [12]) of the same molecule?
The mortality at 5000 µg/mL was 70%.

What does the source list for `Cn1nc(C(F)C(F)(F)F)c(Cl)c1C(=O)NCc1ccc(C(C)(C)C)cc1` (stereo not given)?
inhibition at 5000 µg/mL (Tetranychus urticae [4]): 60%; inhibition at 5000 µg/mL (Tetranychus urticae [5]): 65%; inhibition at 5000 µg/mL (Tetranychus urticae [6]): 53%; mortality at 5000 µg/mL (Tetranychus urticae [10]): 10%; mortality at 5000 µg/mL (Tetranychus urticae [11]): 60%; mortality at 5000 µg/mL (Tetranychus urticae [12]): 10%

`CCc1nn(C)c(C(=O)NCc2ccc(C(C)(C)C)cc2)c1Cl` [TEBUFENPYRAD] was tested. Which inhibition at 160 µg/mL (Tetranychus urticae [1]) did it give?
The inhibition at 160 µg/mL was 100%.

And the inhibition at 160 µg/mL (Tetranychus urticae [2])?
Its inhibition at 160 µg/mL is 100%.

What about the inhibition at 160 µg/mL (Tetranychus urticae [3]) of the same molecule?
Its inhibition at 160 µg/mL is 84%.

What about the inhibition at 5000 µg/mL (Tetranychus urticae [4]) of the same molecule?
Its inhibition at 5000 µg/mL is 100%.

And the inhibition at 5000 µg/mL (Tetranychus urticae [5])?
The inhibition at 5000 µg/mL was 100%.

What about the inhibition at 5000 µg/mL (Tetranychus urticae [6]) of the same molecule?
The inhibition at 5000 µg/mL was 100%.

And the mortality at 160 µg/mL (Tetranychus urticae [7])?
Its mortality at 160 µg/mL is 100%.

What about the mortality at 160 µg/mL (Tetranychus urticae [8]) of the same molecule?
The mortality at 160 µg/mL was 100%.

And the mortality at 160 µg/mL (Tetranychus urticae [9])?
Its mortality at 160 µg/mL is 92%.

And the mortality at 5000 µg/mL (Tetranychus urticae [10])?
The mortality at 5000 µg/mL was 100%.

What about the mortality at 5000 µg/mL (Tetranychus urticae [11]) of the same molecule?
Its mortality at 5000 µg/mL is 100%.

What about the mortality at 5000 µg/mL (Tetranychus urticae [12]) of the same molecule?
The mortality at 5000 µg/mL was 100%.

What does the source list for `CC(F)c1cc(C(=O)NCc2ccc(C(C)(C)C)cc2)n(C)n1` (stereo not given)?
inhibition at 160 µg/mL (Tetranychus urticae [1]): 94%; inhibition at 160 µg/mL (Tetranychus urticae [2]): 91%; inhibition at 160 µg/mL (Tetranychus urticae [3]): 68%; inhibition at 5000 µg/mL (Tetranychus urticae [4]): 96%; inhibition at 5000 µg/mL (Tetranychus urticae [5]): 100%; inhibition at 5000 µg/mL (Tetranychus urticae [6]): 100%; mortality at 160 µg/mL (Tetranychus urticae [7]): 10%; mortality at 160 µg/mL (Tetranychus urticae [8]): 10%; mortality at 160 µg/mL (Tetranychus urticae [9]): 16%; mortality at 5000 µg/mL (Tetranychus urticae [10]): 70%; mortality at 5000 µg/mL (Tetranychus urticae [11]): 80%; mortality at 5000 µg/mL (Tetranychus urticae [12]): 70%
